# Compound activity (PubChem)
# Sampled rows, rich in hits. Any-hit rate of the full collection: about 2.9%.
# A3A deaminase – blocks human APOBEC3A ssDNA deamination. P31941. inhibition, % at 20 µM. hit rate 0.41% among 330,000. AID 493011. recombinant A3A, FAM/TAMRA ssDNA deamination fluorescence;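 active = at least 40% inhibition at 20 µM here, with at most 30% in a related deaminase screen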;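 note: plate controls were A3A with DMSO for no effect and wells lacking A3A enzyme for full effect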
# Target sequence (P31941 whole entry, looked up): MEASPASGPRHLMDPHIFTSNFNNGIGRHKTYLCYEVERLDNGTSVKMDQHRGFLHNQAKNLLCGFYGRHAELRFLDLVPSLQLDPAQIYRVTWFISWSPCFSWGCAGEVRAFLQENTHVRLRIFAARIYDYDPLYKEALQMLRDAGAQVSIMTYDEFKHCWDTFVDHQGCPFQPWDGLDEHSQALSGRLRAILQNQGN
# PRMT1 inh – PRMT1 (human) inhibition, primary screen; Q99873; recombinant PRMT1, activity-based probe fluorescence polarization; inhibition, % at 2.79 µM; hit rate 1.3% among 370,000;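 active = inhibition above about 21% made by adding two undisclosed values, limit read from the data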
# A3G deaminase – APOBEC3G (human) deaminase inhibition | recombinant A3G, ssDNA deamination FAM/TAMRA fluorescence | inhibition, % at 20 µM | hit rate 0.28% among 330,000 | AID 493012;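 active = inhibition of at least 40% at 20 µM, with no more than 30% in the related APOBEC3A deaminase screen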;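 note: plate controls were DMSO wells with A3G for no effect and wells lacking A3G enzyme for full effect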
# NS3 helicase inh – blocks Hepatitis C virus NS3 helicase unwinding; NS3 helicase DNA unwinding, Cy5 molecular beacon fluorescence; inhibition, % at 10.9 µM; hit rate 0.56% among 290,000;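 active = inhibition above the mean of all tested compounds plus 3 SD, set per campaign, cut at about 35% in these data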;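 note: 0% = DMSO wells and 100% = thioflavine S control wells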
#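 System: Hepatitis C virus NS3 helicase domain fragment enzyme | Reagent: Annealed dual-labelled DNA beacon duplex, ATP-started | Compound dosing: 10.9 µM single point, 0.8% DMSO | Incubation: 1 h reaction at 25 °C, ATP-initiated | Technique: Cy5 fluorescence | Evaluation: Percent inhibition from t60/t0 fluorescence ratio | Benchmarks: Low DMSO, high thioflavine S at 110 µM | Replication: Singlicate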
# ABHD5 PLIN5 PPI – inhibitors of human ABHD5-perilipin-5 interaction. inhibition, % at 4 µM. Split G. princeps luciferase complementation, luminescence, 4 h. hit rate 0.78% among 360,000;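 active = inhibition above the mean inhibition across every tested compound plus 3 SD, cut at about 22% in these data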;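 note: 0% = DMSO only wells and the 100% control is not disclosed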
# HCV core dimer – HCV core protein dimerization inhibition; TR-FRET GST/Flag-core106 dimerization, 1536-well; inhibition, % at 5 µM; hit rate 0.33% among 300,000;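 active = inhibition above the mean of all tested compounds plus 3 SD, set per screening campaign, cut at about 45% in these data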
#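 test system = GST/Flag-tagged HCV core106 proteins | probe or stimulus = Eu donor and XL665 acceptor anti-tag antibodies | times = compound-protein-antibody incubation 4 h at 22.5 °C | signal = TR-FRET, excitation 340 nm, emission 617 and 671 nm | measure = percent inhibition of core106 dimerization signal | controls = wells lacking GST-core106 and wells with excess unlabelled core106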
# ABHD5-PLIN5 conf – confirmation of human ABHD5-PLIN5 interaction inhibitors; hit rate 67% among 2,200; shares compounds with ABHD5 PLIN5 PPI; AID 651612; inhibition, % at 4 µM; biochemical ABHD5-PLIN5 interaction, luminescence; in the data active = inhibition above about 23%;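 note: 0% = DMSO vehicle wells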
# HNF4 split-luc – active in HNF4 split-luciferase counter-screen for ABHD5-PLIN5 inhibitors | shares compounds with ABHD5 PLIN5 PPI | HNF4 dimerization, luminescence, biochemical | inhibition, % at 4 µM | hit rate 77% among 2,200 | AID 651674;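 active = mean inhibition across replicate wells exceeding the computed hit threshold, cut at about 13% in these data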;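 note: light from luciferase halves that rejoin when HNF4 fusion proteins dimerize; 0% = DMSO only wells and the 100% control is not given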
# Target sequence (P41235 whole entry, looked up, the tested form may be a part): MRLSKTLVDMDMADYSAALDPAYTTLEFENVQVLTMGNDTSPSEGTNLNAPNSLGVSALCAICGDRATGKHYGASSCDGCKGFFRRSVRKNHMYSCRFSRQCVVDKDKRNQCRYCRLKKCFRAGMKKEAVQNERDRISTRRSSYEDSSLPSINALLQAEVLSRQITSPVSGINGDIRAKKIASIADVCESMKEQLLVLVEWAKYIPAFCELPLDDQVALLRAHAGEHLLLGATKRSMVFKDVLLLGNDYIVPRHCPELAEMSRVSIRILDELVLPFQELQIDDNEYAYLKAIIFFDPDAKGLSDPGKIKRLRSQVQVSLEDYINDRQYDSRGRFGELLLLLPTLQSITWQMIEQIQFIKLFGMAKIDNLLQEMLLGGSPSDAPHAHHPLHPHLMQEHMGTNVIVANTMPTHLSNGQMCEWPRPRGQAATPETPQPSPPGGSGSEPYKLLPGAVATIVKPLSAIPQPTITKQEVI
# PRMT1 confirm – PRMT1 (human) inhibition, FP confirmation | shares compounds with PRMT1 inh | recombinant His-PRMT1, activity-based probe fluorescence polarization | inhibition, % at 2.79 µM | hit rate 42% among 3,300;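 active = mean inhibition across replicates above the hit cutoff derived for the earlier primary screen, cut at about 22% in these data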
# * = called active by the depositor; x = no result shown.
SMILES,A3A deaminase,PRMT1 inh,A3G deaminase,NS3 helicase inh,ABHD5 PLIN5 PPI,HCV core dimer,ABHD5-PLIN5 conf,HNF4 split-luc,PRMT1 confirm
O=S(=O)(/C=C/C=C/S(=O)(=O)c1ccccc1)c1ccccc1,x,25.3*,x,x,89.7*,x,91.2*,110.6*,28.4*
O=C(NCCCO)c1ccc2nc(-c3ccco3)c(-c3ccco3)nc2c1,x,34.1*,x,0.5,25.2*,x,67.1*,68.5*,44.1*
c1ccc(Cc2nnc3sc(C4COc5ccccc5O4)nn23)cc1 (centres undefined),6.8,1.5,2.4,3.1,-0.7,10.5,x,x,x
CSCCC(NC(=O)c1cccc(S(=O)(=O)N2CCN(C(C)=O)CC2)c1)c1nc2ccccc2[nH]1 (centres undefined),x,2.0,x,x,8.2,x,x,x,x
Cc1ccc(S(=O)(=O)C=CS(=O)(=O)c2ccc(C)cc2)cc1,x,90.2*,x,x,37.2*,x,68.3*,108.3*,94.7*
Cc1ccc(/C=C/C(=O)NCC2COc3ccccc3O2)o1 (centres undefined),-1.8,34.4*,-5.6,2.1,23.8*,21.1,49.3*,62.7*,30.2*
Cc1nnc(Sc2cc(NCCO)c([N+](=O)[O-])c3nonc23)s1,x,84.9*,x,-3.6,49.6*,x,51.5*,113.9*,88.8*
O=c1[nH][nH]c(C(F)(F)F)c1C=Nc1ccccc1,-0.9,2.0,-2.6,7.8,3.8,0.8,x,x,x
CCc1ccc(/C=C/C(=O)c2cc(Br)ccc(=O)c2O)cc1,14.9,31.5*,9.0,16.0,30.3*,19.1,61.4*,46.3*,18.5
CC(C)CN1C(=O)C(=O)N(CC(=O)c2ccc3c(c2)CCCC3)C1=O,-4.0,-1.4,-4.1,x,-2.4,x,x,x,x
CC(=O)N1CCN(c2nc(-c3ccco3)c3c(c2C#N)CC(C)(C)SC3)CC1,12.2,46.3*,4.7,22.8,34.9*,30.4,20.9,17.9*,4.9
Cc1nnc(Sc2cc(NCCCO)c([N+](=O)[O-])c3nonc23)s1,x,90.9*,x,-3.0,27.1*,x,48.6*,110.9*,84.3*
O=C(O)c1ccc(S(=O)(=O)c2ccc([N+](=O)[O-])cc2[N+](=O)[O-])cc1,-3.9,29.9*,-4.9,-1.7,42.3*,12.6,68.3*,110.2*,26.8*
Cc1ccc(-c2nc3cnccn3c2Nc2c(C)cccc2C)o1,-6.5,78.7*,-6.9,1.9,37.7*,0.3,29.8*,94.5*,11.3
CC1(Oc2ccc3ccccc3c2)CCN(Cc2ccc(OC(F)(F)F)cc2)C1 (centres undefined),x,-4.1,x,x,0.2,x,x,x,x
COC(=O)[C@]12C[C@H](CC(=O)NCCC(C)C)C(=O)N(Cc3ccc4c(c3)OCO4)C1=C[C@H](C(C)(C)C)O[C@@H]2C,x,-0.7,x,x,x,x,x,x,x
[2H]C([2H])(CCOS(N)(=O)=O)c1ccccc1,1.3,0.0,8.1,-9.8,-5.4,-14.4,x,x,x
O=C(O)c1ccc(N/N=C/C2=C(N3CCOCC3)C(=C\c3ccccc3)/CC2)cc1,-1.3,32.8*,-5.6,26.7,25.0*,9.8,16.9,42.4*,15.7
CCOC(=O)c1c(-c2ccc(C)o2)csc1NC(=O)CSc1nnnn1-c1ccccc1,-1.6,72.6*,-5.0,14.6,40.3*,1.3,23.3*,62.5*,3.9
CC1(C(=O)NCc2cccc(Cl)c2)Cc2c(-c3ccc4c(c3)OCO4)ccnc2O1 (centres undefined),x,-1.8,x,x,-6.6,x,x,x,x
CC(C)(C)c1cc(C(=O)CCN2CCOCC2)cc(C(C)(C)C)c1O,-0.2,35.9*,-4.9,-7.1,32.2*,-3.3,12.3,32.0*,13.5
Fc1ccc2nc(Nc3nc4cc5c(cc4s3)OCO5)sc2c1,-2.2,-0.8,-7.7,-0.9,-4.9,5.4,x,x,x
CN(C(=O)c1ccc(Br)o1)C1CCCCC1,-2.4,-0.1,-5.1,7.3,-5.2,-2.7,x,x,x
O=C1C(O)=CC(=C(c2ccccc2)c2ccccc2)c2ccccc21,x,41.8*,x,x,97.2*,x,17.9,87.6*,6.8
O=C(Nc1ccncc1)Nc1cccc(C(F)(F)F)c1,-0.8,1.6,-4.5,-16.3,4.5,9.1,x,x,x
SMILES,A3A deaminase,PRMT1 inh,A3G deaminase,NS3 helicase inh,ABHD5 PLIN5 PPI,HCV core dimer,ABHD5-PLIN5 conf,HNF4 split-luc,PRMT1 confirm
COC(=O)[C@H]1C[C@@]2(C)c3ccccc3N(C(=O)OC(C)(C)C)[C@H]2N1C(=O)OC(C)(C)C,x,-0.8,x,x,x,x,x,x,x
O=C(/C=C/c1ccc(-c2ccccc2[N+](=O)[O-])o1)c1ccc(F)cc1,-1.0,33.0*,-2.7,22.1,28.9*,9.9,42.6*,32.7*,5.0
Cc1ccc(/C=C/C(=O)N2CCN(S(=O)(=O)c3ccc(C)c(C)c3)CC2)o1,1.7,37.3*,-5.5,25.5,43.5*,28.4,42.8*,61.7*,52.0*
O=[N+]([O-])c1nccn1CC(O)CO (centres undefined),x,4.9,x,x,7.3,x,x,x,x
Cc1ccc(Cn2nnc3c2-c2ccccc2S(=O)(=O)N(C)C3)cc1,x,0.8,x,x,x,x,x,x,x
O=C(OC12CCCN(C1)/C(=C/c1ccc(Cl)cc1)C2)C1CCCC1 (centres undefined),x,-2.0,x,x,x,x,x,x,x
NC(=S)Nc1cccc(-c2n[nH]c(=S)o2)c1,-3.1,1.0,-2.7,-17.8,9.2,0.8,x,x,x
CCOC(=O)c1c(-c2ccc(C)o2)csc1NC(=O)CSc1nnc(C)s1,-4.7,63.1*,-1.9,-8.9,33.3*,4.8,7.5,36.9*,15.2
CC1(C(=O)NS(=O)(=O)c2ccccc2C(F)(F)F)CCN1C(=O)C1CCCCC1 (centres undefined),x,3.8,x,x,-5.1,x,x,x,x
CN=CC1=C(O)c2ccccc2C1=O,-3.5,-1.3,-8.4,-4.4,0.0,-4.0,x,x,x
COc1ccc(CCNC(=O)c2ccc(S(=O)(=O)N3CCCCC3)cc2)cc1,0.7,-0.5,1.3,x,-4.7,x,x,x,x
N#C/C(=C\c1ccc(N2CCOCC2)o1)c1nc2ccccc2[nH]1,-27.0,57.9*,-36.0,17.8,23.9*,-86.4,29.1*,50.6*,-57.2
O=C(Nc1ccncc1)c1ccc2ncsc2c1,-1.6,-1.2,-6.0,x,-3.4,-1.2,x,x,x
COc1ccc(NC(=O)C(C2CC2)n2c(=O)c(-c3ccccc3)nc3ccccc32)cc1 (centres undefined),x,-8.2,x,x,-1.7,x,x,x,x
